Screening data (PubChem BioAssay)
Rows were chosen to be rich in hits. Some 1.7% of all compounds tested hit in one or more screens of this group.
MLLE-PAM2 inh: inhibitors of PABP1 MLLE–PAM2 peptide binding, primary screen, biochemical, fluorescence polarization, FITC-PAM2, GST-MLLE; inhibition, % at 20 µM; Polyadenylate-binding protein 1 (Homo sapiens), P11940; actives 0.36% (n = 360,000); in the data active means inhibition above about 35%, passing the limit was not always enough;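 further: plate controls were DMSO wells with GST-MLLE for no effect and wells lacking GST-MLLE protein for full effect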
PABP polyA inh: PABP poly(A) RNA binding inhibitors, primary screen, biochemical, fluorescence polarization, uHTS; inhibition, % at 35 µM; Polyadenylate-binding protein 1 (Homo sapiens), P11940; actives 1% (n = 290,000);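 further: calls also rest on retests at 20 µM and on dose response follow-up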
eIF4H FP inh: human eIF4H binding inhibitors, primary screen, translation initiation inhibitor project, biochemical, uHTS, fluorescence polarization; Eukaryotic translation initiation factor 4H (Homo sapiens), Q15056; AID 2012, 2009; actives 0.94% (n = 290,000); inhibition, % at 35 µM; eIF4H fluorescence polarization binding assay;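 further: calls also rest on retests at 20 µM and on dose response follow-up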
MT1-MMP act inh: blockers of MT1-MMP proenzyme processing, primary screen, HT1080 RFP-PRO-GFP cells, GFP/RFP fluorescence | Matrix metalloproteinase-14 (Homo sapiens), P50281 | GFP/RFP ratio change, % at 20 µM | actives 0.061% (n = 360,000) | GFP/RFP ratio fluorescence, overnight; percent of plate control window, DMSO zero | AID 651647, 2012;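 active means GFP/RFP ratio change of at least 30% with cell ATP level not reduced by more than half and red fluorescence within 50% of control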
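Assay system – RFP-PRO-GFP reporter HT1080 cells · Compound dosing – single dose of 20 µM compound, 1% DMSO final · Incubation – overnight compound exposure at 37 °C · Measure – GFP/RFP fluorescence ratio · Benchmarks – DMSO wells and RFP-L50D-GFP cells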
SKN-1 inh: suppressors of acrylamide-induced Pgst-4::GFP reporter in worms, primary screen, SKN-1 inhibitor project, whole organism, uHTS, GFP/RFP fluorescence ratio, strain VP596 | C. elegans VP596 Pgst-4::GFP/RFP ratio, 24 h | inhibition, % at 21.8 µM | actives 0.49% (n = 360,000);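 active means interference check ratio from 0.5 to 1.5 plus GFP to RFP signal ratio inhibition reaching or exceeding a fixed threshold, cut at about 30% in these data, passing the limit was not always enough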
Active calls of the source: *; ? = inconclusive; / = no result shown; + = active, no number. Unless noted, how the calls were made is not given here.

SMILES	MLLE-PAM2 inh	PABP polyA inh	eIF4H FP inh	MT1-MMP act inh	SKN-1 inh
COc1cc(NC(C)CCCNC(C)C)c2ncccc2c1OC (stereo not given)	43.8*	/	/	-2.6	26.7
CCOc1ccc(NC(=O)c2sc3nc(C)nc(N4CCOCC4)c3c2C)cc1	1.4	3.0	3.5	1.4	-11.1
CCCC1(C(=O)OCC)NC(c2ccc(N(C)C)cc2)C2C(=O)N(c3ccccc3)C(=O)C21 (stereo not given)	-2.5	1.0	-1.8	3.4	38.5*
CC[C@]12c3[nH]c4cc(CCC(=O)N(C)C)ccc4c3CCN1C(=O)[C@@H](CC(=O)NCCCn1ccnc1)C[C@@H]2C(=O)N1CCN(C(=O)c2ccco2)CC1	11.4	/	/	4.9	-8.2
O=C(OCc1nc2ccccc2s1)c1ccc(Br)o1	-10.2	69.9*	7.1*	-0.6	-0.3
COc1ccc(OCC(O)CNS(=O)(=O)c2ccc(NC(C)=O)cc2)cc1 (stereo not given)	8.7	7.2	-2.7	0.4	5.7
COc1ccc(N2C(=O)CCC(C(=O)NCCCN3CCC(C)CC3)C2c2ccc(OC)c(OC)c2)cc1 (stereo not given)	2.4	11.1	-0.4	3.8	-4.8
CCCC(=O)NCc1ccc2c(c1)cc(C)n2C	22.6	14.7	17.2	25.4	54.5
CCOC(=O)c1nc(Nc2ccc(C)cc2)c2ccccc2n1	59.9*	11.1	12.8	3.2	-4.9
CC(CCc1ccccn1)(CCc1ccccn1)C(=O)c1ccccc1	-1.5	/	/	-0.7	11.8
CN(C)C=Nc1ccc([N+](=O)[O-])c2ccccc12	-8.4	/	/	1.4	12.3
CCOc1ccc(-n2c(SCC(=O)Nc3ccc(C(=O)O)cc3)nc3ccccc3c2=O)cc1	-4.5	-4.2	2.8	0.9	3.1
O=C(N=C1N=C2C=CC=CN2Cc2ccccc21)c1ccc(S(=O)(=O)N2CCCC2)cc1	3.6	10.7	10.2	1.2	1.9
Cc1ccc(-n2nc(-c3ccco3)cc2C(=O)O)cc1	13.5	59.6*	93.8*	-8.1	9.0
O=C(Nc1ccc(OCc2ccccc2)cc1)Nc1cccnc1	-5.6	-12.1	-4.7	5.3	9.2
Cc1ccc(OCC(=O)c2cc(C)n(-c3ccccc3)c2C)c([N+](=O)[O-])n1	6.0	-4.2	46.3	5.3	-3.9
N/C(=N\OC(=O)Cc1cccs1)c1ccc(Br)cc1	-20.1	2.3	-6.6	1.0	60.7*
O=C(NC(=S)NC(CO)Cc1ccccc1)c1ccc(F)cc1 (stereo not given)	33.3*	-3.1	2.0	-2.8	-7.1
Cc1cc(C)nc(SCC(=O)Nc2ccccc2[N+](=O)[O-])n1	-1.6	1.1	-4.9	4.8	-14.3
Cn1c(CNC(=O)c2ccc3c(c2)OCO3)nnc1SCC(=O)Nc1ccccc1F	18.9	4.4	1.6	0.1	2.2
CC1=CC(C)(C)[N+](C)(C)c2ccc(C)cc21	-110.7	58.7*	1.1	1.3	8.8
Nc1nnc(-c2ccco2)s1	17.6	21.7	31.0	-1.6	11.2
Cc1ccc2sc(NC(=O)c3cccc(N4C(=O)CCC4=O)c3)nc2c1C	10.6	-6.9	-5.4	-1.5	37.5*
COc1cc(-c2noc(C)c2/C=C/c2cccc([N+](=O)[O-])c2)cc(OC)c1OC	-9.9	-11.6	-8.3	12.2	0.3
CCN(CC)S(=O)(=O)c1cccc2c(N(C)C)cccc12	17.8	-2.0	-7.9	-2.3	45.1*
SMILES	MLLE-PAM2 inh	PABP polyA inh	eIF4H FP inh	MT1-MMP act inh	SKN-1 inh
CCN(CC)c1ccc(NC(=O)CCS(=O)(=O)c2ccc(Br)cc2)c(C)c1	-9.8	41.6*	93.3*	3.2	13.1
COc1ccc(OC(=O)COc2ccc(C)cc2)cc1	6.2	-12.4	1.1	-2.4	3.9
CCCN1C2CCCC1CC(NC(=O)c1ccc(F)cc1)C2 (stereo not given)	-15.7	-4.0	5.3	0.3	56.3*
COCCCN(C(=O)c1cc(-c2ccco2)nc2ccccc12)c1c(N)n(Cc2ccccc2)c(=O)[nH]c1=O	6.8	/	/	/	-8.9
O=C(O)c1cc(-c2ccco2)nc2cc3ccccc3cc12	-3.1	77.4*	100.3*	-9.0	12.6
C/C=C(\C)C(=O)NCCN1C2=NC[C@H](C(C)C)N2C[C@@H]1Cc1ccc(OC)cc1	10.6	52.3*	47.9	-0.9	5.4
CCCCCCCc1c(C)nc(N2CCOCC2)[nH]c1=O	-8.8	12.5	-1.2	-2.6	2.1
COc1cccc(CNc2ccc3[nH]c(=O)[nH]c3c2)c1OCc1ccccc1F	13.6	-11.9	3.8	3.0	7.5
N#CC1=C(N)C2=CCCC[C@H]2[C@H](c2ccccc2)C1(C#N)C#N	6.5	+	89.4*	-23.7	10.7
CCOc1ccccc1-c1nc(-c2cc3ccccc3nc2OC)no1	-20.1	46.3	54.3*	-7.4	5.0
COc1ccc2c(c1)CC/C(=C/c1ccncc1)C2=O	13.6	-7.6	-4.5	-0.3	-1.9
CCCc1nc2c([nH]1)c(=O)n(C)c(=O)n2C	3.4	-4.7	0.2	-3.3	1.7
CCc1ccc(C(=O)NNC(=O)c2cccc(S(=O)(=O)N3CCN(C)CC3)c2)cc1	6.8	/	/	1.1	1.9
O=C(CC1SC(N2CCOCC2)=NC1=O)Nc1cc([N+](=O)[O-])ccc1Cl (stereo not given)	17.2	63.9*	?	2.0	-8.5
O=C(NC(c1ccc(-c2ccccc2)cc1)c1cnccn1)C1CCN(Cc2cccs2)CC1 (stereo not given)	6.6	/	/	3.2	45.6*
COCCOC1CCN(C(=O)C2CCC(=O)N(CCc3ccccc3)C2)CC1 (stereo not given)	0.6	-2.8	-22.4	-5.3	7.5
CCCCC1=CC2=CC(=O)C(C)(OC(=O)CC)C(=O)C2=CN1CCCCO (stereo not given)	44.6*	36.3	61.9	2.4	4.2
Cc1ccc(NC(=S)NC(=O)C2CC2)c(C)c1	24.3	-1.5	-15.3	-0.4	45.4*
CCNS(=O)(=O)c1ccc(CCC(=O)N2CCCC2)cc1	-14.7	2.7	-9.5	-0.5	0.6
COC(=O)c1[nH]nc(-c2ccccc2)c1-c1ccccc1	9.9	/	/	5.7	3.8
COC(=O)C1=C(CN2CCSCC2)NC(=O)NC1c1cc(C)ccc1C (stereo not given)	4.9	-14.8	2.8	1.1	37.1*
COc1cccc(NC(=O)CSC(N)=O)c1	37.7*	31.6	5.1	-0.7	3.9
CCOc1ccc(N2CC(C(=O)Nc3nnc(Cc4ccc(OC)cc4)s3)CC2=O)cc1 (stereo not given)	12.4	2.8	-14.5	-0.4	9.2
Cc1c(C)c(C)c(C(=O)c2ccc(NC(=O)c3ccccc3C(=O)O)cc2)c(C)c1C	-3.4	4.6	-2.9	6.1	0.9
Cc1ccc(NC(=O)CN2C(=O)N/C(=C/c3ccccc3OCc3cccc(C(=O)O)c3)C2=O)cc1	16.1	/	/	0.6	-2.8
COc1ccccc1-n1cc(-c2ccc([N+](=O)[O-])cc2)[nH]c1=S	39.5*	-4.1	-1.2	-1.2	5.4
